# “And” between values parts separate entries of the source, which are not always exact repeats. Identical values can stand only once.
# Key:
# Type in all cases: toxicity, cell-based
# [1] = tested on: U2OS; test: Multiplex assay against U2OS; conditions: human, number of replicates 2
# How it was run: (§1)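 Live cells were stained at seeding with Hoechst33342, BioTracker Green Microtubule Cytoskeleton Dye, MitoTracker Red and Annexin V Alexa Fluor 680. Following compound addition, they were imaged on a CQ1 microscope at 37°C and 5% CO2 and gated by CellPathfinder machine learning into Hoechst high-intensity objects or normal cells, with normal cells split into healthy, pyknosed or fragmented nuclei and pyknosed cells into mitotic or apoptotic. Tubulin, mitochondrial-mass and membrane-permeability phenotypes are per cents of healthy-nucleus cells.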
# [2] = tested on: Fibroblast; test: Multiplex assay against human fibroblast; conditions: number of replicates 2; how it was run: as §1
# [3] = tested on: HEK-293T; test: Multiplex assay against HEK293T; conditions: human, number of replicates 2; how it was run: as §1
# [4] = 12 h, 1 µM, compound concentration 1 uM
# [5] = 12 h, 10 µM, compound concentration 10 uM
# [6] = 24 h, 1 µM, compound concentration 1 uM
# [7] = 24 h, 10 µM, compound concentration 10 uM
# [8] = 48 h, 1 µM, compound concentration 1 uM
# [9] = 48 h, 10 µM, compound concentration 10 uM
smiles,measurement,setting,value
CS(=O)(=O)c1ccc(C(=O)Nc2ccc(F)c(COc3ccc(Br)cc3CN3CC[C@H](O)C3)c2)c(Cl)c1.O=CO,Population Apoptotic (%),[1]; [4],60%
same,Population Healthy Nuclei (%),[1]; [4],60% and 82%
same,Population Normal (%),[1]; [4],100%
same,Population Pyknosed Nuclei (%),[1]; [4],10%
same,Population Apoptotic (%),[1]; [5],91% and 68%
same,Population Healthy Nuclei (%),[1]; [5],41% and 73%
same,Population Normal (%),[1]; [5],100% and 98%
same,Population Pyknosed Nuclei (%),[1]; [5],22%
same,Population Apoptotic (%),[1]; [6],77% and 65%
same,Population Healthy Nuclei (%),[1]; [6],62% and 84%
same,Population Normal (%),[1]; [6],100%
same,Population Pyknosed Nuclei (%),[1]; [6],13%
same,Population Apoptotic (%),[1]; [7],71% and 92%
same,Population Healthy Nuclei (%),[1]; [7],61% and 47%
same,Population Normal (%),[1]; [7],98% and 100%
same,Population Apoptotic (%),[1]; [8],100% and 93%
same,Population Healthy Nuclei (%),[1]; [8],67% and 88%
same,Population Normal (%),[1]; [8],100%
same,Population Pyknosed Nuclei (%),[1]; [8],9%
same,Population Apoptotic (%),[1]; [9],94% and 89%
same,Population Healthy Nuclei (%),[1]; [9],23% and 51%
same,Population Normal (%),[1]; [9],97% and 100%
same,Population Pyknosed Nuclei (%),[1]; [9],41% and 39%
same,Population Apoptotic (%),[2]; [4],42% and 43%
same,Population Fragmented Nuclei (%),[2]; [4],7% and 9%
same,Population Healthy Nuclei (%),[2]; [4],63% and 67%
same,Population Hoechst High Intensity Objects (%),[2]; [4],0%
same,Population Normal (%),[2]; [4],100%
same,Total Cell Count,[2]; [4],217 and 239
same,Population Apoptotic (%),[2]; [5],42% and 43%
same,Population Fragmented Nuclei (%),[2]; [5],21%
same,Population Healthy Nuclei (%),[2]; [5],50% and 52%
same,Population Hoechst High Intensity Objects (%),[2]; [5],0%
same,Population Normal (%),[2]; [5],100% and 99%
same,Total Cell Count,[2]; [5],194 and 258
same,Population Apoptotic (%),[2]; [6],42% and 57%
same,Population Fragmented Nuclei (%),[2]; [6],10% and 14%
same,Population Healthy Nuclei (%),[2]; [6],64% and 69%
same,Population Hoechst High Intensity Objects (%),[2]; [6],0%
same,Population Normal (%),[2]; [6],100% and 99%
same,Total Cell Count,[2]; [6],220 and 253
same,Population Apoptotic (%),[2]; [7],72% and 81%
same,Population Fragmented Nuclei (%),[2]; [7],15%
same,Population Healthy Nuclei (%),[2]; [7],62% and 52%
same,Population Hoechst High Intensity Objects (%),[2]; [7],0%
same,Population Normal (%),[2]; [7],100% and 99%
same,Total Cell Count,[2]; [7],197 and 255
same,Population Apoptotic (%),[2]; [8],71% and 78%
same,Population Fragmented Nuclei (%),[2]; [8],18% and 14%
same,Population Healthy Nuclei (%),[2]; [8],64% and 73%
same,Population Hoechst High Intensity Objects (%),[2]; [8],0%
same,Population Normal (%),[2]; [8],99%
same,Total Cell Count,[2]; [8],244 and 243
same,Population Apoptotic (%),[2]; [9],88%
same,Population Fragmented Nuclei (%),[2]; [9],20% and 15%
same,Population Healthy Nuclei (%),[2]; [9],58% and 63%
same,Population Hoechst High Intensity Objects (%),[2]; [9],0%
same,Population Normal (%),[2]; [9],100% and 98%
same,Total Cell Count,[2]; [9],178 and 242
same,Population Apoptotic (%),[3]; [4],55% and 45%
same,Population Healthy Nuclei (%),[3]; [4],81% and 82%
same,Population Mitotic Cells (%),[3]; [4],44% and 54%
same,Population Normal (%),[3]; [4],94% and 93%
same,Total Cell Count,[3]; [4],519 and 629
same,Population Apoptotic (%),[3]; [5],61% and 58%
same,Population Healthy Nuclei (%),[3]; [5],87% and 82%
same,Population Normal (%),[3]; [5],91% and 88%
same,Total Cell Count,[3]; [5],484 and 427
same,Population Apoptotic (%),[3]; [6],60% and 47%
same,Population Healthy Nuclei (%),[3]; [6],80% and 83%
same,Population Mitotic Cells (%),[3]; [6],52%
same,Population Normal (%),[3]; [6],92% and 93%
same,Total Cell Count,[3]; [6],796 and 885
same,Population Apoptotic (%),[3]; [7],69% and 68%
same,Population Healthy Nuclei (%),[3]; [7],85% and 79%
same,Population Mitotic Cells (%),[3]; [7],30%
same,Population Normal (%),[3]; [7],90% and 91%
same,Total Cell Count,[3]; [7],489 and 456
same,Population Apoptotic (%),[3]; [8],29% and 26%
same,Population Healthy Nuclei (%),[3]; [8],83% and 86%
same,Population Mitotic Cells (%),[3]; [8],70% and 73%
same,Population Normal (%),[3]; [8],89% and 92%
same,Total Cell Count,[3]; [8],1639 and 1757
same,Population Apoptotic (%),[3]; [9],74% and 55%
same,Population Healthy Nuclei (%),[3]; [9],82% and 85%
same,Population Mitotic Cells (%),[3]; [9],25% and 44%
same,Population Normal (%),[3]; [9],86% and 90%
same,Total Cell Count,[3]; [9],548 and 631
